Assay results reported in ChEMBL document CHEMBL2396632 (Bioorg Med Chem Lett, 2013).
Activity calls are given as the source filed them. No cut-off for these calls is given here.

What was measured:
[1] = molecular target: T1, Calcitonin gene-related peptide type 1 receptor (Homo sapiens, UniProt O60894+Q16602); experiment: Antagonist activity at human CGRP receptor
[2] = Vasoconstriction of human coronary artery; type: functional, tissue-based
Rattus norvegicus [3] = experiment: Toxicity in Sprague-Dawley rat assessed as nasal irritation at 175 mg/mL administered intranasally for 7 days; type: organism-based; details: in vivo, inhaled_or_intranasal, 168 h
Outline: (§1)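 Seven-day rat intranasal irritancy study. Dosing at 75 or 175 mg/mL, 12.5 µL/nostril in succinate buffer, giving total doses of 1.875 mg and 4.375 mg. Nasal cavity and respiratory epithelium were examined histologically.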

Rattus norvegicus [4] = experiment: Toxicity in Sprague-Dawley rat assessed as nasal irritation at 75 mg/mL administered intranasally for 7 days; type: organism-based; details: in vivo, inhaled_or_intranasal, 168 h; outline: as §1
Homo sapiens [5] = species on record: Homo sapiens; experiment: Selectivity ratio for human CGRP receptor over adrenomedullin receptor-1 (unknown origin)
[6] = Oral bioavailability in intranasally dosed New Zealand White rabbit at 10 mg/mL; type: ADME, organism-based, Oryctolagus cuniculus; details: in vivo, other: intranasal
Outline: (§2)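 Intranasal dosing in rabbit with 10 to 100 mg/mL dosing solutions, then plasma sampling from 5 min to 24 h. Reported values are Cmax, Tmax, and absolute bioavailability for each dosing-solution concentration.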

[7] = Plasma concentration in marmoset at 0.03 mg/kg, sc measured 15 to 105 mins post-dose; type: ADME, organism-based, Callithrix jacchus; set-up: dose 0.03 mg/kg, route subcutaneous; details: in vivo
Outline: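 Total plasma levels were measured in anesthetized marmosets given the antagonist SC at 0 min, sampled over the 15–105 min post-dose period. The animals also received repeated IV hαCGRP (10 μg/kg) challenges for the facial blood flow model.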

[8] = Cmax in intranasally dosed New Zealand White rabbit; type: ADME, organism-based, Oryctolagus cuniculus; set-up: route nasal; details: in vivo, inhaled or intranasal; outline: as §2
Callithrix jacchus [9] = experiment: Inhibition of human alphaCGRP-induced increase in facial blood flow in marmoset at 0.03 mg/kg, sc administered 30 mins after human alphaCGRP-challenge measured 105 mins post-dose by laser Doppler flowmetric analysis relative to control; type: functional; details: route subcutaneous
Outline: (§3)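 Anesthetized marmosets received four IV hαCGRP challenges (10 μg/kg) at 45 min intervals (-30, 15, 60, 105 min) to raise facial blood flow, monitored by laser Doppler. Antagonist given SC at 0 min. The first challenge is the pre-dose vehicle baseline, and inhibition at each post-dose challenge is expressed against it.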

[10] = Toxicity in sc dosed Sprague-Dawley rat after 10 days; type: organism-based; details: in vivo
Outline: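 Rats were dosed subcutaneously once daily for 10 days at 0.3, 3, 10 and 30 mg/kg/day and assessed for tolerability and signs of systemic toxicity.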

[11] = Chemical degradation in succinate buffer at 40 mg/mL after 3 months at pH 6
Homo sapiens [12] = species on record: Homo sapiens; experiment: Selectivity ratio for human CGRP receptor over amylin receptor-3 (unknown origin)
[13] = Permeability from basolateral to apical side of human Caco2 cells; type: ADME, cell-based; details: Caco-2, read-out: permeability
Callithrix jacchus [14] = experiment: Inhibition of human alphaCGRP-induced increase in facial blood flow in marmoset at 0.03 mg/kg, sc administered 30 mins after human alphaCGRP-challenge measured 60 mins post-dose by laser Doppler flowmetric analysis relative to control; type: functional; details: route subcutaneous; outline: as §3
[15] = Permeability of the compound by PAMPA; type: ADME
[16] = Oral bioavailability in cynomolgus monkey; type: ADME, organism-based, Macaca fascicularis; details: in vivo
[17] = Reversal of CGRP-induced dilation of human intracranial arterial rings; type: functional
Outline: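 Ex vivo reversal protocol: vessels fully dilated with CGRP, then cumulative addition of antagonist in a 3-point concentration-response. EC50 (concentration giving 50% reversal) estimated by best fit, n = 4 vessels per compound.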

Rattus norvegicus [18] = experiment: Toxicity in Sprague-Dawley rat assessed as lesions in nasal olfactory epithelium at => 75 mg/mL administered intranasally for 7 days; type: organism-based; details: in vivo, inhaled_or_intranasal, 168 h; outline: as §1
Cytochrome P450 1A2 = molecular target: T2, Cytochrome P450 1A2 (Homo sapiens, UniProt P05177); experiment: Inhibition of CYP1A2 (unknown origin) expressed in baculovirus-infected insect cell microsomes assessed as 3-cyano-7-ethoxycoumarin conversion to 7-hydroxy-3-cyanocoumarin after 45 mins by fluorescence assay; type: ADME, Microsome
T2 sequence (P05177 whole entry): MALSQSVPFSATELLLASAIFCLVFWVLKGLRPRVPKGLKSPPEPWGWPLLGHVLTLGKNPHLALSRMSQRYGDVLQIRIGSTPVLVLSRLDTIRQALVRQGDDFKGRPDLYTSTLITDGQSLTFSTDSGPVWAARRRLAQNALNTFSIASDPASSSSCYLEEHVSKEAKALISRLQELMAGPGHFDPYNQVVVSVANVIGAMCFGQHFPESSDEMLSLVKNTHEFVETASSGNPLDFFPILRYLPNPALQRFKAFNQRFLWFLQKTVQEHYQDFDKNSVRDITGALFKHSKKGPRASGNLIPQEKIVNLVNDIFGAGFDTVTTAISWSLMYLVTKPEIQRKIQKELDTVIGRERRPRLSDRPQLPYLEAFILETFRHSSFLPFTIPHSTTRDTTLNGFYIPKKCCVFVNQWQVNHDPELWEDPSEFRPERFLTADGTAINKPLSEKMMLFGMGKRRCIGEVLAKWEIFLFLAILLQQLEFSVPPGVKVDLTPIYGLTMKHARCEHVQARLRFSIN

[19] = Aqueous solubility of the compound; type: physicochemical; details: buffer
Outline: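 Aqueous solubility of crystalline material, determined at pH 8.5 and at lower pH.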

Homo sapiens [20] = species on record: Homo sapiens; experiment: Selectivity ratio for human CGRP receptor over adrenomedullin receptor-2 (unknown origin)
[21] = molecular target: Calcitonin gene-related peptide type 1 receptor (Homo sapiens) (UniProt Q16602); experiment: (§4) Displacement of [125I]-CGRP from CGRP receptor in human SK-N-MC cell membranes after 2 hrs by scintillation counting analysis
[22] = molecular target: T1, Calcitonin gene-related peptide type 1 receptor; experiment: as §4
Cytochrome P450 2D6 = Cytochrome P450 2D6 (Homo sapiens, UniProt P10635); experiment: Inhibition of CYP2D6 (unknown origin) expressed in baculovirus-infected insect cell microsomes assessed as 3-[2-(N,N-diethyl-N-methylamino)ethyl]-7-methoxy-4-methylcoumarin conversion to 3-[2-(N,N-diethylamino)ethyl]-7-hydroxy-4-methylcoumarin after 45 mins by fluorescence assay; type: ADME, Microsome
Cytochrome P450 2C9 = Cytochrome P450 2C9 (Homo sapiens, UniProt P11712); experiment: Inhibition of CYP2C9 (unknown origin) expressed in baculovirus-infected insect cell microsomes assessed as 7-methoxy-4-trifluoromethylcoumarin conversion to 7-hydroxy-4-trifluoromethylcoumarin after 45 mins by fluorescence assay; type: ADME, Microsome
[23] = Tmax in intranasally dosed New Zealand White rabbit; type: ADME, organism-based, Oryctolagus cuniculus; details: in vivo, inhaled or intranasal; outline: as §2
[24] = Subcutaneous bioavailability in sc dosed Sprague-Dawley rat; details: in vivo
Cytochrome P450 3A4 [25] = molecular target: T3, Cytochrome P450 3A4 (Homo sapiens, UniProt P08684); experiment: Inhibition of CYP3A4 (unknown origin) expressed in baculovirus-infected insect cell microsomes assessed as 7-benzyloxy-4-trifluoromethylcoumarin conversion to 7-hydroxy-4-trifluoromethylcoumarin after 20 mins by fluorescence assay; type: ADME, Microsome
Rattus norvegicus [26] = experiment: Toxicity in Sprague-Dawley rat assessed as erosion of olfactory epithelium at 175 mg/mL administered intranasally for 7 days; type: organism-based; details: in vivo, inhaled_or_intranasal, 168 h; outline: as §1
[27] = Vasoconstriction of human coronary artery up to 10 uM; type: functional, tissue-based
[28] = Fraction unbound in human plasma; type: ADME, cell-free
hERG [29] = molecular target: T4, hERG (Homo sapiens, UniProt Q12809); experiment: Inhibition of human ERG at 30 uM relative to control
Rattus norvegicus [30] = experiment: Toxicity in Sprague-Dawley rat assessed as neutrophilic inflammation of respiratory epithelium at 175 mg/mL administered intranasally for 7 days; type: organism-based; details: in vivo, inhaled_or_intranasal, 168 h; outline: as §1
Rattus norvegicus [31] = experiment: Toxicity in Sprague-Dawley rat assessed as single cell necrosis of respiratory epithelium at 175 mg/mL administered intranasally for 7 days; type: organism-based; details: in vivo, inhaled_or_intranasal, 168 h; outline: as §1
[32] = Oral bioavailability in intranasally dosed New Zealand White rabbit at 100 mg/mL; type: ADME, organism-based, Oryctolagus cuniculus; details: in vivo, other: intranasal; outline: as §2
Rattus norvegicus [33] = experiment: Toxicity in Sprague-Dawley rat assessed as ulceration of olfactory epithelium at 175 mg/mL administered intranasally for 7 days; type: organism-based; details: in vivo, inhaled_or_intranasal, 168 h; outline: as §1
[34] = Permeability from apical to basolateral side of human Caco2 cells; type: ADME, cell-based; details: Caco-2, read-out: permeability
[35] = Reversal of CGRP-induced dilation of human intracranial arterial rings assessed as rightward shift of concentration-response curve after 30 mins by Schild plot analysis; type: functional; details: 0.5 h
Callithrix jacchus [36] = experiment: Inhibition of human alphaCGRP-induced increase in facial blood flow in marmoset at 0.03 mg/kg, sc administered 30 mins after human alphaCGRP-challenge measured 15 mins post-dose by laser Doppler flowmetric analysis relative to control; type: functional; details: route subcutaneous; outline: as §3
Homo sapiens [37] = species on record: Homo sapiens; experiment: Selectivity ratio for human CGRP receptor over human calcitonin receptor
hERG [38] = molecular target: T4, hERG; experiment: Inhibition of human ERG at 10 uM relative to control
[39] = Oral bioavailability in mouse; type: ADME, organism-based; details: in vivo
Cytochrome P450 3A4 [40] = molecular target: T3, Cytochrome P450 3A4; experiment: Inhibition of CYP3A4 (unknown origin) expressed in baculovirus-infected insect cell microsomes assessed as benzoylresorufin conversion to resorufin metabolites after 45 mins by fluorescence assay; type: ADME, Microsome
[41] = Plasma concentration in intranasally dosed New Zealand White rabbit after 5 mins; type: ADME, organism-based, Oryctolagus cuniculus; details: inhaled or intranasal; outline: as §2
Rattus norvegicus [42] = experiment: Toxicity in Sprague-Dawley rat assessed as lesions in respiratory epithelium at => 75 mg/mL administered intranasally for 7 days; type: organism-based; details: in vivo, inhaled_or_intranasal, 168 h; outline: as §1
[43] = molecular target: Calcitonin gene-related peptide type 1 receptor (Homo sapiens) (UniProt Q16602); experiment: Antagonist activity at CGRP receptor in human SK-N-MC cell membranes assessed as inhibition of CGRP-stimulated cAMP production; type: functional, cell-based
Rattus norvegicus [44] = experiment: Toxicity in Sprague-Dawley rat assessed as inflammation of olfactory epithelium at 175 mg/mL administered intranasally for 7 days; type: organism-based; details: in vivo, inhaled_or_intranasal, 168 h; outline: as §1
Homo sapiens [45] = species on record: Homo sapiens; experiment: Selectivity ratio for human CGRP receptor over amylin receptor-1 (unknown origin)
Cytochrome P450 2C19 = Cytochrome P450 2C19 (Homo sapiens, UniProt P33261); experiment: Inhibition of CYP2C19 (unknown origin) expressed in baculovirus-infected insect cell microsomes assessed as 3-cyano-7-ethoxycoumarin conversion to 7-hydroxy-3-cyanocoumarin after 45 mins by fluorescence assay; type: ADME, Microsome
Sequence of Cytochrome P450 2C19 (P33261 whole entry): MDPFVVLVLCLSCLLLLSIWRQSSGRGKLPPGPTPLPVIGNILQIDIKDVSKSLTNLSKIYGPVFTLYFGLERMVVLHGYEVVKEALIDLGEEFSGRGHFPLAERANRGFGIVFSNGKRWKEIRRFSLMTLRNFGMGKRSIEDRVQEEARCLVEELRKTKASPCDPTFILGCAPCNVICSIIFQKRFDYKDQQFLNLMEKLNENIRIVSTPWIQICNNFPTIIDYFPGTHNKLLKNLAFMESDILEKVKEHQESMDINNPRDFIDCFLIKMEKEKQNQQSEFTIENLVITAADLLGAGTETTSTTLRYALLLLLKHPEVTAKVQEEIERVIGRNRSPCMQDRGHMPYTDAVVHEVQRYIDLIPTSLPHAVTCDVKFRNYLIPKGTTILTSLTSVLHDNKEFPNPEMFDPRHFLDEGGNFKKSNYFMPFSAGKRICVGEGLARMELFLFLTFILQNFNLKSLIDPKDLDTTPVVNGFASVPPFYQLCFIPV

T3 sequence (P08684 whole entry): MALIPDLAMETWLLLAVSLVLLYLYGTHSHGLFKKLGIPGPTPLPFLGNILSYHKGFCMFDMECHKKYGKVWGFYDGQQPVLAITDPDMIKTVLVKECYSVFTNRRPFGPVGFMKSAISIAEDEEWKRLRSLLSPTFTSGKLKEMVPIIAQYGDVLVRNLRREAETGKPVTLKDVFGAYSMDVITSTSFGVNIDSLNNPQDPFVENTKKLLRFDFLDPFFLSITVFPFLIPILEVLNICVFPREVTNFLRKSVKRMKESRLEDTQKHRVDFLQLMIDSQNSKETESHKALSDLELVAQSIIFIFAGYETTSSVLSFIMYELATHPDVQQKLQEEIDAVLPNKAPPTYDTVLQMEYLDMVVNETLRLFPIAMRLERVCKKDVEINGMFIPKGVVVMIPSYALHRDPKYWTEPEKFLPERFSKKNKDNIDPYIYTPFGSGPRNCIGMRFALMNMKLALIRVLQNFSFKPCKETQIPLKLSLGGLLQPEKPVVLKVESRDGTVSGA
T4 sequence (Q12809 whole entry): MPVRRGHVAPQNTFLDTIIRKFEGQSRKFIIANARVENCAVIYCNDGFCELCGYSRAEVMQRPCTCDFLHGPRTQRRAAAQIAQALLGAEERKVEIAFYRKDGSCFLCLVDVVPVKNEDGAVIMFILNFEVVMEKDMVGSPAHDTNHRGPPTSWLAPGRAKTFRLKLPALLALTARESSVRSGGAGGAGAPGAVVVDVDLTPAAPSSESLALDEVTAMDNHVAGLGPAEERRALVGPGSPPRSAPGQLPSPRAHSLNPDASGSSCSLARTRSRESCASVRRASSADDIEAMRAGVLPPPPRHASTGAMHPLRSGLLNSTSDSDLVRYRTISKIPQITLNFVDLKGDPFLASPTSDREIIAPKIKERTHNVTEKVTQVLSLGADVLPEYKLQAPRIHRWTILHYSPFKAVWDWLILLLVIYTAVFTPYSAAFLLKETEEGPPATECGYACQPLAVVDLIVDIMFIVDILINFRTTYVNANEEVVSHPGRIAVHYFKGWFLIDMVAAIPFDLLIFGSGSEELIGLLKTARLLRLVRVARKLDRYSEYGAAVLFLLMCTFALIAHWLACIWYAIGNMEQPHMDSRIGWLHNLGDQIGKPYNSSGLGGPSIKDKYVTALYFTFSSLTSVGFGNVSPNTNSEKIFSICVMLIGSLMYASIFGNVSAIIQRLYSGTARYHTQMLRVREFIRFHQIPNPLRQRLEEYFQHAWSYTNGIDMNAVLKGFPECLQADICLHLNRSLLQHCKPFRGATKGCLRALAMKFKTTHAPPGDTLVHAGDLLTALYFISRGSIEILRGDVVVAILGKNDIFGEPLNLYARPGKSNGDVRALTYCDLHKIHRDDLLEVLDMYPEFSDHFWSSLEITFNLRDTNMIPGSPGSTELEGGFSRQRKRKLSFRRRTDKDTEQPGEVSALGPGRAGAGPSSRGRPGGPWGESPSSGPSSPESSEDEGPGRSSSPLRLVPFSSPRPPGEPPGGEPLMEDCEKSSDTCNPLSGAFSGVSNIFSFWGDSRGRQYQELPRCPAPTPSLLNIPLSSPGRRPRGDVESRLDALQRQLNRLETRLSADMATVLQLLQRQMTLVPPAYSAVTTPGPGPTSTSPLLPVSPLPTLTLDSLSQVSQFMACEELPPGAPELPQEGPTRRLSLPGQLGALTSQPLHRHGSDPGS
T1 sequence (Q16602 whole entry, one chain of several): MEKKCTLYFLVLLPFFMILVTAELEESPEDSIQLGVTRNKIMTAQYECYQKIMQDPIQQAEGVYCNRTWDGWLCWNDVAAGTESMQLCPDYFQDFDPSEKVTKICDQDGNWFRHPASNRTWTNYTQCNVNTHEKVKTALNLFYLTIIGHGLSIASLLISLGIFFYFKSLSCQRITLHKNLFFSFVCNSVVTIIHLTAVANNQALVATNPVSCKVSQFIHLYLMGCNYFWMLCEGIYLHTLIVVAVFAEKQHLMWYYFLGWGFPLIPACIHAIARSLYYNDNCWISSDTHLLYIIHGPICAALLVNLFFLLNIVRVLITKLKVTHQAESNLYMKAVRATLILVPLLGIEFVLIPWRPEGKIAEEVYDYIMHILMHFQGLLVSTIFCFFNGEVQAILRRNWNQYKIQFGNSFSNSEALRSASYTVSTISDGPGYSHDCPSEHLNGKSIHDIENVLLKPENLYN
Sequence of Calcitonin gene-related peptide type 1 receptor (Homo sapiens) (Q16602 whole entry): as the sequence (Q16602 whole entry, one chain of several) above
Sequence of Cytochrome P450 2D6 (P10635 whole entry): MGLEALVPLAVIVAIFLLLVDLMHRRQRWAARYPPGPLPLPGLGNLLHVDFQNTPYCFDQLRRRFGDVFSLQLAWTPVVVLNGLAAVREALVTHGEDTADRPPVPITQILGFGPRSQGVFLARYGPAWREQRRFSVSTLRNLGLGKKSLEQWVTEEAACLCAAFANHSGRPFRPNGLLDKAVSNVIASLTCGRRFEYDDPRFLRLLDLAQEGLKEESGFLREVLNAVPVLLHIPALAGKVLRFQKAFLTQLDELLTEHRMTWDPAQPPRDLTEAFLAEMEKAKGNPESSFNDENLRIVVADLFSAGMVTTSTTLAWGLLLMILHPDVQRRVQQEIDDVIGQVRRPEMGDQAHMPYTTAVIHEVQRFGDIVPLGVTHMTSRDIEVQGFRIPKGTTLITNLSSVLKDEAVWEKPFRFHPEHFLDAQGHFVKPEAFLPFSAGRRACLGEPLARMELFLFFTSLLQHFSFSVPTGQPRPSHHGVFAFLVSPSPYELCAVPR
Sequence of Cytochrome P450 2C9 (P11712 whole entry): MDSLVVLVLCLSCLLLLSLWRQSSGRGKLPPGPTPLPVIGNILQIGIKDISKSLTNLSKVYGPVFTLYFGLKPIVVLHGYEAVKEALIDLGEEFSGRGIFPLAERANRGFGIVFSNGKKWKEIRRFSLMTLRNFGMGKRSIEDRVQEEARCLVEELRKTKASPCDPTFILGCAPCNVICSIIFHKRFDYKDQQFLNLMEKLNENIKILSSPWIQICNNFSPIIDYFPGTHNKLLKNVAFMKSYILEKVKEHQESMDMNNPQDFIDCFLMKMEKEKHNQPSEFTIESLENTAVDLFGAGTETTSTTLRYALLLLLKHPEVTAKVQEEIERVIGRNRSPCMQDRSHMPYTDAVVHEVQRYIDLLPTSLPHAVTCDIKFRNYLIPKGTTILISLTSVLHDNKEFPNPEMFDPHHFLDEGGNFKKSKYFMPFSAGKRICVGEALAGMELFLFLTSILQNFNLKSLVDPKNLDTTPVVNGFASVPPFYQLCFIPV

O=C(CN1C(=O)C2(CCCC2)NC[C@H]1c1cc(F)cc(F)c1)Nc1ccc2c(c1)C[C@@]1(C2)C(=O)Nc2ncccc21 [MK3207]
Ki [1]: 0.021 nM

CNS(=O)(=O)Cc1ccc2[nH]cc(CCN(C)C)c2c1
Activity [2]: Dose-dependent effect | EC50 [2]: 280 nM

Cc1cc(C[C@@H](NC(=O)N2CCC(N3Cc4cccc(F)c4NC3=O)CC2)C(=O)N2CCC(N3CCCCC3)CC2)cc2cn[nH]c12
Activity (Rattus norvegicus [3]): Toxic | Activity (Rattus norvegicus [4]): Toxic

Cc1cc(C[C@@H](NC(=O)N2CCC(c3cc4ccccc4[nH]c3=O)CC2)C(=O)N2CCN(C3CCN(C)CC3)CC2)cc2cn[nH]c12 [ZAVEGEPANT]
Selectivity ratio (Homo sapiens [5]): > 10000 | bioavailability [6]: 13% | concentration [7]: 25 nM | Cmax [8]: 120 nM | Activity (Rattus norvegicus [3]): Non-toxic | inhibition in vivo at 0.03 mg/kg (Callithrix jacchus [9]): 70% | MTD at 240 h [10]: 30 mg/kg/day | Degradation % at 2191.5 h, 40 mg/mL [11]: 0.3% | Selectivity ratio (Homo sapiens [12]): > 10000 | Papp B→A [13]: 1.6 ×10⁻⁶ cm/s | inhibition in vivo at 0.03 mg/kg (Callithrix jacchus [14]): 80% | permeability [15]: impermeable | bioavailability [16]: 0.3% | EC50 [17]: 0.88 nM | Activity (Rattus norvegicus [18]): Toxic | IC50 (Cytochrome P450 1A2): > 40000 nM | solubility [19]: > 300 mg/mL | Selectivity ratio (Homo sapiens [20]): > 10000 | inhibition [21]: Dose-dependent effect | Ki [22]: 0.023 nM | IC50 (Cytochrome P450 2D6): > 40000 nM | IC50 (Cytochrome P450 2C9): > 40000 nM | Tmax [23]: 15 min | bioavailability [24]: 82% | IC50 (Cytochrome P450 3A4 [25]): > 40000 nM | Activity (Rattus norvegicus [26]): Toxic | Activity [27]: inactive | fraction unbound [28]: 0.37 | inhibition at 30 µM (hERG [29]): 22% | Activity (Rattus norvegicus [30]): Toxic | Activity (Rattus norvegicus [31]): Toxic | bioavailability [32]: 30% | Activity (Rattus norvegicus [33]): Toxic | Papp A→B [34]: 1.6 ×10⁻⁶ cm/s | Kb [35]: 0.091 nM | inhibition in vivo at 0.03 mg/kg (Callithrix jacchus [36]): 48% | Activity (Rattus norvegicus [4]): Non-toxic | Selectivity ratio (Homo sapiens [37]): > 10000 | inhibition at 10 µM (hERG [38]): 9.5% | bioavailability [39]: 1.4% | IC50 (Cytochrome P450 3A4 [40]): 24000 nM | concentration at 5 min [41]: > 10 nM | Activity (Rattus norvegicus [42]): Toxic | Kb [43]: 0.022 nM | Activity (Rattus norvegicus [44]): Toxic | Selectivity ratio (Homo sapiens [45]): > 10000 | IC50 (Cytochrome P450 2C19): > 40000 nM
